This is an account of results in ChEMBL document CHEMBL1149837, “Isothiocyanate sesquiterpenes from a sponge of the genus axinyssa” (2008).

One may read the GI50 as the concentration giving 50% growth inhibition. As usually defined, the TGI is the concentration giving total growth inhibition.

Activity calls are given as the source filed them. The rule behind the calls is not given here.

In experiment [1] the test system is A549. The experiment is described as follows: Cytotoxicity against human A549 cells by SRB assay. It is filed as functional. The gist of the method: (§1)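 SRB colorimetric assay of cell growth and viability, adapted from a published method, in human tumour lines MDA-MB-231 (breast adenocarcinoma), A-549 (lung adenocarcinoma) and HT-29 (colon adenocarcinoma). The highest concentration tested was 10 µg/mL. Read-outs were GI50 and TGI, both in µM.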
Background: The SRB assay estimates cell density from bound dye.

Experiment [2] relates to HT-29. The experiment is described as follows: Cytotoxicity against human HT29 cells by SRB assay. It is filed as functional. The gist of the method:
as §1

The subject of experiment [3] is MDA-MB-231. The experiment is described as follows: Cytotoxicity against human MDA-MB-231 cells by SRB assay. In kind it is functional. The gist of the method: as §1
Experiment [4] concerns MDA-MB-231. The experiment is described as follows: Cytotoxicity against human MDA-MB-231 cells at 10ug/ml by SRB assay. It is filed as functional, cell-based. The gist of the method:
as §1

Experiment [5] relates to A549. The experiment is described as follows: Cytotoxicity against human A549 cells at 10ug/ml by SRB assay. In kind it is functional, cell-based. In short, it runs like this:
as §1

Experiment [6] has as its system HT-29. The experiment is described as follows: Cytotoxicity against human HT29 cells at 10ug/ml by SRB assay. In kind it is functional, cell-based. In short, it runs like this:
as §1

As to `CC1=C[C@@H]2[C@@H](C(C)C)CC[C@@](C)(N=C=S)[C@@H]2CC1=O` [AXINISOTHIOCYANATE L], the GI50 with A549 [1] and with HT-29 [2] was 31.4 µM throughout.
As to `CC(C)[C@@H]1CC[C@](C)(N=C=S)[C@@H]2CC[C@@](C)(O)C=C12` [AXINISOTHIOCYANATE J], the GI50 in the experiment on MDA-MB-231 [3] stood at 10.4 µM; in the experiment with A549 [1] it was 11.8 µM; in the experiment on HT-29 [2], 11.8 µM. Besides, the TGI in the experiment with MDA-MB-231 [3] worked out at 14.3 µM; with A549 [1] it was 19 µM; in the experiment on HT-29 [2], 14 µM.
Consider `CC(C)[C@@H]1CC[C@](C)(N=C=S)[C@]2(O)CC[C@@](C)(O)C=C12`, for which the result in the experiment with MDA-MB-231 [4], with A549 [5] and in the experiment with HT-29 [6] was inactive.
On to `CC(C)[C@@]1(OO)CC[C@](C)(N=C=S)[C@@H]2CC[C@@](C)(O)C=C21`, for which the outcome in the experiment with MDA-MB-231 [4], with A549 [5] and in the experiment on HT-29 [6] was inactive.
